PfGluPho inh = PfG6PD (Plasmodium falciparum) enzyme inhibition | PfGluPho enzyme, NADPH resazurin-diaphorase fluorescence | inhibition, % at 20 µM | actives 0.78% (n = 350,000) | AID 504690;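 active means inhibition reaching at least a set limit at 20 µM in the primary screen, cut at about 59% in these data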
ZTA counter = ZTA (EBV) inhibition in EBNA-1 counter-screen. P03206. ZTA-DNA binding, fluorescence polarization. inhibition, % at 11 µM. actives 0.15% (n = 320,000); in the data active means inhibition above about 33%
Target sequence (P03206 whole entry, looked up): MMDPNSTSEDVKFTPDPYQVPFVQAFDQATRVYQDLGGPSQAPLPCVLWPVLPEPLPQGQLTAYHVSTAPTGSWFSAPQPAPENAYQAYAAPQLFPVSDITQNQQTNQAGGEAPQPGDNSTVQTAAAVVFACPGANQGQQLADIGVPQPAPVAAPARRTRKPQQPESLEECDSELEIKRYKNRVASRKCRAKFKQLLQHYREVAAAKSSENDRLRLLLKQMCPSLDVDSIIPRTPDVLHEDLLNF
EBNA-1 inhibitor = blocks EBNA-1 binding to DNA; inhibition, % at 14.8 µM; actives 0.34% (n = 300,000); EBNA-1 DNA binding, fluorescence polarization; AID 1950; in the data active means inhibition above about 28%
PfM18AAP inh = blocks P. falciparum M18 aspartyl aminopeptidase; recombinant PfM18AAP, H-Glu-NHMec fluorogenic cleavage; inhibition, % at 7.35 µM; actives 1.2% (n = 290,000); AID 1822;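 active means inhibition above the campaign mean inhibition over all tested compounds plus 3 SD, cut at about 28% in these data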
UBC13 polyUb = inhibitors of human UBC13 polyubiquitin chain formation; TR-FRET; inhibition, % at 20 µM; actives 0.47% (n = 330,000); in the data active means inhibition above about 45%, passing the limit was not always enough
Target sequence (P61088 whole entry, looked up): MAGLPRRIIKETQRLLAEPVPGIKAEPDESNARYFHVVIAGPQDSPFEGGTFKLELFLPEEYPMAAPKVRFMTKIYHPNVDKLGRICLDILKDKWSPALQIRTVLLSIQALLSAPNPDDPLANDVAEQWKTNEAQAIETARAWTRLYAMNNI
Apaf-1 inh = blocks human Apaf-1 apoptosome activity; O14727; reconstituted apoptosome caspase-3 activity, DEVD-Rh110 fluorescence; inhibition, % at 20 µM; actives 0.71% (n = 330,000); AID 489030; active means inhibition of at least 40% at 20 µM
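Medium: Hepes buffer, pH 7.5 / System: biochemical Apaf-1 apoptosome reconstitution / Measured by: Rh110 fluorescence, excitation 480 nm, emission 540 nm / Times: compound with Apaf-1, dATP, procaspase-3 30 min, then 50 min reaction, room temperature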
Of the large screens only hits and unclear results are named; the others gave an inactive call. Rows were chosen to be rich in hits. Some 2.9% of all compounds tested hit in one or more screens of this group.

C[C@H](CO)N1C[C@H](C)[C@@H](CN(C)C(=O)NC2CCCCC2)Oc2c(NC(=O)C3CC3)cccc2C1=O	none (no result: ZTA counter, EBNA-1 inhibitor, PfM18AAP inh)
Cc1ccc(C(=O)NNC(=O)c2ccccc2O)cc1S(=O)(=O)N1CCCCC1	none (no result: PfM18AAP inh)
Cc1ccc(N2CCN(C(=S)c3ccc(-c4cccc([N+](=O)[O-])c4)o3)CC2)cc1	PfM18AAP inh 30
COC(=O)CN(c1ccc(C)c(Cl)c1)S(C)(=O)=O	none
Cc1cc(C)nc(Sc2ncnc(N)c2[N+](=O)[O-])n1	PfM18AAP inh 50
O=C(Cn1cnc2c(OCc3ccccc3)ncnc21)NCCCc1ccccc1	none (no result: ZTA counter, EBNA-1 inhibitor, PfM18AAP inh)
O=C(CN1C(=O)/C(=C/c2cccc(Cl)c2)SC1=S)NC1C=CS(=O)(=O)C1 (stereo unspecified)	PfM18AAP inh 30
CCCNC1(C(N)=O)CCN(Cc2ccccc2)CC1	none (no result: ZTA counter, EBNA-1 inhibitor, PfM18AAP inh, UBC13 polyUb, Apaf-1 inh)
O=C1C(Cl)=C(Nc2ccccc2O)C(=O)N1c1ccccc1	PfM18AAP inh 45.8
CCN(CC)c1ccc(N=Cc2ccccc2[N+](=O)[O-])cc1	ZTA counter active, EBNA-1 inhibitor 177, Apaf-1 inh 62
CCC1CCCCN1C(=O)Cn1c(=O)oc2ccccc21 (stereo unspecified)	PfM18AAP inh 29
CN(C)c1ccc(CC2C(=O)Nc3ccccc32)cc1 (stereo unspecified)	PfGluPho inh 82.9, PfM18AAP inh 31.3
Nn1c(-c2ccc(F)cc2)nc2ccccc2c1=O	none
CC(=O)C1=C(C)N(Cc2ccccc2)C(=O)N[C@H]1c1ccco1	none (no result: PfM18AAP inh)
CCOc1ccc(NC(=O)CN(C)C(=O)C(C)Oc2ccc(Cl)cc2)cc1OCC (stereo unspecified)	none (no result: ZTA counter, EBNA-1 inhibitor, PfM18AAP inh, UBC13 polyUb, Apaf-1 inh)
O=C(CNC(c1ccccc1)c1ccccc1)Nc1ccccc1F	none
COc1ccc(OCCOC(=O)c2cc(S(=O)(=O)N3CCOCC3)c(Cl)cc2Cl)cc1	none (no result: PfM18AAP inh)
NC(=S)N=Nc1c(O)n(Cc2ccccc2)c2ccccc12	none
Cc1ccc(N2CC(C(=O)Nc3nnc(SCC(=O)Nc4nc(C)cs4)s3)CC2=O)cc1 (stereo unspecified)	EBNA-1 inhibitor 31
CC(=O)NC1C(=O)N(CCN2CCOCC2)c2ccc(C)cc21 (stereo unspecified)	PfM18AAP inh 48 (no result: UBC13 polyUb, Apaf-1 inh)
CO[C@H]1C=CO[C@@]2(C)Oc3c(C)c(O)c4c(O)c(c5c(nc6cc(C)ccn65)c4c3C2=O)NC(=O)C(C)=CC=C[C@H](C)[C@H](O)[C@@H](C)[C@@H](O)[C@@H](C)[C@H](OC(C)=O)[C@@H]1C	PfM18AAP inh 47.6 (no result: PfGluPho inh, ZTA counter, EBNA-1 inhibitor)
Cc1ccc(NCc2nnc(SCC(N)=O)o2)c(C)c1	none
Cc1ccccc1OCC(=O)Nc1ccc2c(c1)C(=O)c1ccccc1C2=O	none
COc1cccc(C2C(C#N)=C(N)N(N(C)C)C3=C2C(=O)CCC3)c1 (stereo unspecified)	none
COc1ccc(N(CC(C)C)S(=O)(=O)c2nnc(NC(=O)CC(C)C)s2)cc1	none (no result: ZTA counter, EBNA-1 inhibitor)
COc1ccc(/C(C)=N/Nc2ccc(C(=O)O)cc2)cc1OC	PfM18AAP inh 28.6
CC(C)c1onc(C(=O)N(C)Cc2ccccc2)c1[N+](=O)[O-]	ZTA counter 39
COc1ccc(CNCC(O)(c2ccc(Cl)cc2)c2ccc(Cl)cc2)cc1OC	Apaf-1 inh 42
CN(C)c1ccc(N=Cc2ccco2)cc1	PfGluPho inh 60.1, ZTA counter active, EBNA-1 inhibitor active
COc1ccc(-c2csc(NCCc3nc4cc(Cl)c(Cl)cc4n3CCCO)n2)cc1	none (no result: PfM18AAP inh)
Cc1ccccc1NC(=S)NCc1ccc2c(c1)cc(C)n2C	none
COc1ccc(/C=N/Nc2cc(C)nc(NS(=O)(=O)c3ccc(C)cc3)n2)cc1	none
O=[N+]([O-])c1cc2c(cc1CN1CCN(c3ccccc3F)CC1)OCO2	PfM18AAP inh 29 (no result: ZTA counter, EBNA-1 inhibitor)
COc1cc(/C=C/C(C)=NNc2ccccc2)ccc1O	none (no result: ZTA counter, EBNA-1 inhibitor, PfM18AAP inh, UBC13 polyUb, Apaf-1 inh)
Cc1cc(NN)nc2ccc(Cl)cc12	PfM18AAP inh 30.9
O=[N+]([O-])c1cccc(N/N=C/c2cccc(O)c2O)c1	PfM18AAP inh 42
COc1ccc(-n2sc3ccc(F)cc3c2=O)cc1	PfGluPho inh 112.2 (no result: EBNA-1 inhibitor, PfM18AAP inh)
CCOC(=O)CC(NC(=O)c1ccc(C)cc1)c1ccc(C)cc1 (stereo unspecified)	none
CC(=O)NCCc1nc2cc(NC(=O)c3cccc([N+](=O)[O-])c3)ccc2n1C	none (no result: ZTA counter, EBNA-1 inhibitor)
CN(C)/C=C1/Sc2ccccc2C1=O	none
O=C(O)C1(S(=O)(=O)c2ccc(Cl)cc2)CCC1	none
CCn1c(CNC(=O)c2ccccc2F)nnc1SCC(=O)Nc1nncs1	none
COc1ccc2[nH]cc(/C=C/C(=O)c3ccccc3)c2c1	none
CCCOc1ccc(/C=C2\SC(=S)N(CC3CCCO3)C2=O)cc1 (stereo unspecified)	none
S=c1nc(-c2ccccc2)n(-c2ccccc2)[nH]1	PfM18AAP inh 29.5
O=C1ON=C(c2ccc([N+](=O)[O-])cc2)/C1=C/c1ccccc1O	PfM18AAP inh 29 (no result: ZTA counter, EBNA-1 inhibitor)
CCC(C)C1=CC(=Nc2c(C)n(C)n(-c3ccccc3)c2=O)C=C(C(C)CC)C1=O (stereo unspecified)	none
O=P(Nc1ccccc1)(Nc1ccccc1)c1ccccc1	none (no result: ZTA counter, EBNA-1 inhibitor, PfM18AAP inh, UBC13 polyUb, Apaf-1 inh)
COc1ccc(CN2C(=O)c3ccccc3C2C(=O)NC2CCC(C)CC2)c(OC)c1 (stereo unspecified)	none
Cc1cccc(/C=N/NC(=O)c2c(-c3ccccc3)noc2C)c1O	PfM18AAP inh 29
C#CCOCCOCCOCCNc1nc(OC)nc(N2CCN(C(=O)[C@H](CCCCN)n3cc(C(N)CO)nn3)CC2)n1 (stereo partly specified)	none (no result: PfGluPho inh, ZTA counter, EBNA-1 inhibitor, PfM18AAP inh)
CCCCc1nc(SCC(=O)Nc2nnc(CCCC)s2)n[nH]1	none

Compound activity deposited in PubChem by several laboratories.
